MEKK3 PB1 HTS – raises or lowers MEK5 binding to the human MEKK3 PB1 domain. Q99759. bead-based flow cytometry, Alexa488-MEK5 binding to MEKK3; actives lie on both sides; 0 = blocked by unlabeled MEK5, 100 = vehicle. binding response (% of control), % at 10 µM. 290,000 compounds, 1.4% hits. AID 1529;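 active = binding response more than 3 SD above or below the average of its plate-row segment, actives on both sides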;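 also: Alexa488 bead fluorescence after subtracting the streptavidin-only scavenger bead signal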
MEKK2wt PB1 HTS – raises or lowers MEK5 binding to wildtype human MEKK2 PB1 domain; binding response (% of control), % at 10 µM; bead flow cytometry, Alexa488-MEK5 binding to MEKK2 WT; actives lie on both sides; 290,000 compounds, 1.1% hits; in the data active = binding response below about 67% or above about 130%
UCH37 DUB inh – blocks the human deubiquitinase UCH37 | Q9Y5K5 | purified proteasome/UCH37, Ub-AMC cleavage fluorescence | inhibition, % (no concentration beside the values) | 330,000 compounds, 0.33% hits;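 active = mean inhibition over replicate wells above about 20%, limit read from the data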;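 also: 0% = compound-free wells with enzyme and 100% = wells lacking proteasome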
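Test system – human UCH37 enzyme supplied as purified proteasome complex · Incubation – 30 min preincubation with enzyme, 25 min cleavage at room temperature · Detection – AMC fluorescence from Ub-AMC cleavage, excitation 355 nm, emission 460 nm · Benchmarks – no-proteasome wells (full inhibition) and compound-free wells (no inhibition)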
MEKK2mut PB1 HTS – signal of MEK5 binding to mutant human MEKK2 PB1 domain | bead flow cytometry, Alexa488-MEK5 binding to MEKK2 mutant | percent response, % at 10 µM | 290,000 compounds, 0.35% hits | AID 1530; in the data active = percent response above about 24%, passing the limit was not always enough
Apaf-1 inh – blocks human Apaf-1 apoptosome activity; reconstituted apoptosome caspase-3 activity, DEVD-Rh110 fluorescence; 330,000 compounds, 0.71% hits; AID 489030; inhibition, % at 20 µM; O14727; active = inhibition of at least 40% at 20 µM;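 also: plate controls were DMSO wells for no effect and DEVD-CHO caspase inhibitor wells for full effect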
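Material: reconstituted apoptosome with Apaf-1, cytochrome c, caspase-9, procaspase-3, dATP / Buffer or medium: pH 7.5 Hepes buffer with CHAPS, BSA, DTT / Also added: cytochrome c with DEVD-Rh110 / Schedule: compound with Apaf-1, dATP, procaspase-3 30 min, then 50 min reaction, room temperature / Technique: rhodamine 110 fluorescence at Ex 480/Em 540 nm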
UBC13 polyUb – inhibitors of human UBC13 polyubiquitin chain formation; P61088; TR-FRET; inhibition, % at 20 µM; 330,000 compounds, 0.47% hits; AID 485273; in the data active = inhibition above about 45%, passing the limit was not always enough
Apaf-1 inh conf – confirmation of Apaf-1 inhibitors; shares compounds with Apaf-1 inh; reconstituted apoptosome, caspase-3 DEVD-Rh110 fluorescence; inhibition, % at 20 µM; 1,800 compounds, 25% hits; AID 504614;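 active = mean inhibition of at least 40% at 20 µM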;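 also: plate controls were DMSO wells for no effect and DEVD-CHO caspase inhibitor control wells for full effect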
Rh110 interf inh – Rh110 signal interference in Apaf-1 inhibitor counter-screen. 1,800 tested, under 10 active. Rh110 fluorescence interference, quenched caspase reaction. shares compounds with Apaf-1 inh. activation (fluorescence interference), % at 20 µM;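 active = signal rise of 40% or more at 20 µM, treated as a fluorescence artifact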
Apaf1 inh interf – counter-screen for Apaf-1 inhibitors: fluorescence interference, dose response; shares compounds with Apaf-1 inh; fluorescence interference counterscreen, Apaf-1 assay format; IC50, µM; 460 tested, under 10 active; call rule not given here
* = called active by the depositor; i = inactive; nt = no result shown. Rows were chosen to be rich in hits. Some 3% of all compounds tested hit in one or more screens of this group.

SMILES	MEKK3 PB1 HTS	MEKK2wt PB1 HTS	UCH37 DUB inh	MEKK2mut PB1 HTS	Apaf-1 inh	UBC13 polyUb	Apaf-1 inh conf	Rh110 interf inh	others
COc1ccc2ccccc2c1C1CC(=O)N2CN(Cc3ccco3)CSC2=C1C#N (stereo not given)	101	104	6	3	52*	-6	32	8
O=C(c1ccccc1)N1CCC(CC2CC(c3cccc(Br)c3)=NO2)(C(=O)NCC2CCCCC2)CC1 (stereo not given)	93	89	1	-8	22	2	nt	nt
Oc1c(N=NC(=S)Nc2ccccc2F)c2ccccc2n1Cc1ccc(F)cc1	103	93	11	-2	3	-42	nt	nt
COCCn1c(N)c(C#N)c2nc3ccccc3nc21	92	98	i	0	52*	-3	15	5
Cn1c(CCN2CCCCC2)nc2cc(NC(=O)COc3ccccc3)ccc21	101	110	3	3	53*	6	16	1
COc1cccc(C=NNC(=S)NCCc2ccccc2)c1	nt	nt	3	nt	nt	nt	nt	nt
COc1ccc(CNC(=O)C(C)N2CCN(c3ccc(C(C)=O)cc3)CC2)cc1 (stereo not given)	101	97	3	-5	8	-5	nt	nt
CCCNC(=O)Nc1cccc(NC(C)=O)c1	108	106	2	16	-12	5	nt	nt
COc1cc(/C=N\NC(=O)c2ccccc2F)ccc1Oc1ccc([N+](=O)[O-])cn1	97	91	nt	-5	-12	-1	nt	nt
COc1ccc(CC(=O)N(C)CC(=O)Nc2ccccc2C(F)(F)F)cc1S(=O)(=O)N1CCOCC1	nt	nt	1	nt	46*	8	37	2
CC(N=Cc1cccc(O)c1O)c1ccccc1 (stereo not given)	91	91	4	-8	71*	-19	10	-3
CCOc1ccc(S(=O)(=O)NN=C(C)c2ccc(Cl)c(Cl)c2Cl)cc1	nt	nt	5	nt	nt	nt	nt	nt
Cc1[nH]n(-c2ccccc2)c(=O)c1/C=N/Nc1nncc(-c2ccccc2)n1	101	100	nt	1	81*	-37	89*	10	Apaf1 inh interf=>100
COc1ccc(CN2CC(C(=O)NCc3cccc(OC)c3)CC2=O)cc1 (stereo not given)	104	104	-2	-6	67*	5	11	4
CC(O)Cn1c(N2CCCC2)nc2c1c(=O)n(C)c(=O)n2C (stereo not given)	102	107	2	7	-8	-4	nt	nt
Cc1cc(C)c2nc(N(CCN(C)C)C(=O)c3ccc(S(=O)(=O)N(C)CC4CCCO4)cc3)sc2c1 (stereo not given)	109	131	4	19	49*	2	10	7
CC(=O)c1cccc(NC(=O)CSc2ccc(-c3ccco3)nn2)c1	108	114	0	12	45*	-5	7	6
N#C/C(=C\c1ccc(N2CCCCC2)o1)C(=O)Nc1cccc(Br)c1	89	79	4	0	-3	-351	nt	nt
Cc1ccc2[nH]c(=O)c(C(c3nnnn3CC3CCCO3)N3CCc4ccccc4C3)cc2c1 (stereo not given)	98	99	1	-2	66*	0	17	9
CC(=O)Nc1ccc(-c2nnc(SCC(=O)n3c4c(c5ccccc53)CCCC4)n2C)cc1	100	101	4	2	nt	nt	nt	nt
COc1ccc(CN(C(=O)CN2C(=O)NC3(CCC(C)CC3)C2=O)C(C)Cc2cccs2)cc1 (stereo not given)	nt	nt	3	nt	21	-14	nt	nt

From PubChem BioAssay
